Assay results taken from ChEMBL document CHEMBL3108662, “Controlled oxygen release from pyridone endoperoxides promotes cell survival under anoxic conditions” (J Med Chem, 2013).
Active and inactive are the calls of the source. The calls are words filed in the database; no cut-off is given here.

Columns and labels:
[1] = Induction of oxygen release in H2O/D2O relative to DMSO-treated control; format: physicochemical
[2] = Half life in H2O/D2O at 37 degC by 1H-NMR spectroscopic analysis; format: ADME
Rattus norvegicus [3] = species on record: Rattus norvegicus; assay: Growth promoting activity in rat primary smooth muscle cells under normoxic condition at 10 to 50 ug/mL measured over 4 days by WST-1 assay; format: functional
Procedure, shortened: (§1)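 Primary smooth muscle cells freshly isolated from rat bladder, seeded at 4000 cells/cm² in DMEM/10% FBS/1% Pen/Strep. Additive dissolved in 1:50 H₂O/DMSO and added at 10–200 µg/mL, with or without vitamin C (100 or 200 µg/mL). Normoxic at 37°C, 5% CO₂, or anoxic in sealed N₂-degassed medium, up to 4 days. WST-1 read on days 1–4 (3 h, A450). Triplicates, normalized to untreated = 100%.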

Rattus norvegicus [4] = species on record: Rattus norvegicus; assay: Growth promoting activity in rat primary smooth muscle cells under anoxic condition at 50 ug/mL measured over 4 days by WST-1 assay in presence of 100 ug/mL vitamin C; format: functional; procedure, shortened: as §1
[5] = Cytotoxicity against rat primary smooth muscle cells assessed as growth inhibition under anoxic condition up to 100 ug/mL measured over 4 days by WST-1 assay; format: cell-based; details: 96 h; procedure, shortened: as §1
[6] = Cytotoxicity against rat primary smooth muscle cells assessed as growth inhibition under normoxic condition measured over 4 days by WST-1 assay; format: cell-based; details: 96 h
Procedure, shortened: (§2)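 Primary smooth muscle cells freshly isolated from rat bladder, plated at 4000 cells/cm² in DMEM/F-12, 10% FBS, 1% Pen/Strep. Compound was added from 1:50 H2O/DMSO at 10–200 µg/mL, with or without vitamin C in water at 100 or 200 µg/mL. Normoxic (37°C, 5% CO2) or anoxic runs: N2-degassed medium, plates sealed under N2 for up to 4 days without medium change. WST-1 absorbance at 450 nm after 3 h, days 1-4. Normalized to untreated control as 100%. Triplicates.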

Rattus norvegicus [7] = species on record: Rattus norvegicus; assay: Growth promoting activity in rat primary smooth muscle cells under anoxic condition at 29 uM measured over 4 days by WST-1 assay in presence of 100 ug/mL vitamin C; format: functional; procedure, shortened: as §2
3T3 [8] = assay: Cytotoxicity against […] cells assessed as growth inhibition under anoxic condition at 29 to 580 uM measured over 4 days by WST-1 assay in presence of 100 ug/mL vitamin C; format: cell-based; details: 3t3, 96 h
Procedure, shortened: (§3)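 3T3 fibroblasts plated at 4000 cells/cm² in DMEM/F-12 with 10% FBS and 1% Pen/Strep. Compound in 1:50 H2O/DMSO was added at 10, 50, 100 or 200 µg/mL, alone or with vitamin C in water (100 or 500 µg/mL). Run normoxic (37°C, 5% CO2) or anoxic (N2-degassed medium, sealed bags under N2, no medium change, up to 4 days). WST-1 read at 450 nm after 3 h on days 1-4. Growth normalized to untreated control as 100%. Triplicates.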

3T3 [9] = assay: Cytotoxicity against […] cells assessed as growth inhibition under normoxic condition measured over 4 days by WST-1 assay; format: cell-based; details: 3t3, 96 h; procedure, shortened: as §3
Rattus norvegicus [10] = species on record: Rattus norvegicus; assay: Growth promoting activity in rat primary smooth muscle cells under normoxic condition at 50 ug/mL measured over 4 days by WST-1 assay in presence of 100 to 200 ug/mL vitamin C; format: functional; procedure, shortened: as §2
[11] = Drug degradation in H2O/D2O assessed as byproduct formation at 37 degC by 1H-NMR spectroscopic analysis; format: physicochemical
3T3 [12] = assay: Cytotoxicity against […] cells assessed as growth inhibition under normoxic condition at 29 to 580 uM measured over 4 days by WST-1 assay in presence of 100 ug/mL vitamin C; format: cell-based; details: 3t3, 96 h; procedure, shortened: as §3
[13] = Cytotoxicity against rat primary smooth muscle cells assessed as growth inhibition under anoxic condition at 50 ug/mL measured over 4 days by WST-1 assay in presence of 200 ug/mL vitamin C; format: cell-based; details: 96 h; procedure, shortened: as §2
3T3 [14] = assay: Cytotoxicity against […] cells assessed as growth inhibition under normoxic condition at 200 ug/ml measured over 4 days by WST-1 assay in presence of vitamin C relative to control; format: cell-based; details: 3t3, 96 h; procedure, shortened: as §3
[15] = Cytotoxicity against rat primary smooth muscle cells assessed as growth inhibition under anoxic condition at 50 ug/mL measured over 4 days by WST-1 assay; format: cell-based; details: 96 h; procedure, shortened: as §2
3T3 [16] = assay: Cytotoxicity against […] cells assessed as growth inhibition under anoxic condition at 100 ug/ml measured on day 4 by WST-1 assay in presence of vitamin C relative to control; format: cell-based; procedure, shortened: as §3
[17] = Cytotoxicity against rat primary smooth muscle cells assessed as growth inhibition under normoxic condition at 50 ug/mL measured over 4 days by WST-1 assay; format: cell-based; details: 96 h; procedure, shortened: as §2
Rattus norvegicus [18] = species on record: Rattus norvegicus; assay: Growth promoting activity in rat primary smooth muscle cells under normoxic condition at 29 uM measured over 4 days by WST-1 assay in presence of 100 ug/mL vitamin C; format: functional; procedure, shortened: as §2
3T3 [19] = assay: Growth promoting activity in rat 3T3 cells under normoxic condition at 100 to 200 ug/mL measured on day 1 by WST-1 assay in presence of 500 ug/mL vitamin C; format: functional, cell-based; procedure, shortened: as §3
3T3 [20] = assay: Cytotoxicity against […] cells assessed as growth inhibition under normoxic condition at 50 ug/ml measured over 4 days by WST-1 assay in presence of vitamin C; format: cell-based; details: 3t3, 96 h; procedure, shortened: as §3
3T3 [21] = assay: Cytotoxicity against […] cells assessed as growth inhibition under normoxic condition at 100 ug/ml measured on day 4 by WST-1 assay in presence of vitamin C relative to control; format: cell-based; procedure, shortened: as §3
3T3 [22] = assay: Cytotoxicity against […] cells assessed as growth inhibition under anoxic condition at 29 uM measured over 4 days by WST-1 assay; format: cell-based; details: 3t3, 96 h; procedure, shortened: as §3
[23] = Induction of singlet oxygen release in water at 0.1 mM measured every 10 mins by SOSG assay; format: physicochemical; details: buffer, 100 µM
Procedure, shortened: (§4)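 Singlet oxygen sensor green was dissolved in MeOH. Compound was dissolved in MeOH, then diluted in water, with or without vitamin C dissolved in water. Fluorescence (ex/em 488/525 nm) recorded every 10 min at 37 °C. Blanks of SOSG or SOSG/vitamin C were subtracted. Triplicates.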

[24] = Induction of singlet oxygen release in water at 0.1 mM measured every 10 mins by SOSG assay in presence of 0.37 mM vitamin C; format: physicochemical; details: buffer, 100 µM; procedure, shortened: as §4
3T3 [25] = assay: Growth promoting activity in […] cells under anoxic condition at 29 uM measured on day 1 by WST-1 assay in presence of 100 ug/mL vitamin C; format: functional, cell-based; procedure, shortened: as §3
3T3 [26] = assay: Cytotoxicity against […] cells assessed as growth inhibition under anoxic condition at 50 ug/ml measured over 4 days by WST-1 assay in presence of vitamin C; format: cell-based; details: 3t3, 96 h; procedure, shortened: as §3
3T3 [27] = assay: Cytotoxicity against […] cells assessed as growth inhibition under anoxic condition at 200 ug/ml measured over 4 days by WST-1 assay in presence of vitamin C relative to control; format: functional, cell-based; procedure, shortened: as §3
3T3 [28] = assay: Cytotoxicity against […] cells under anoxic condition at 29 uM measured over 4 days by WST-1 assay in presence of 100 ug/mL vitamin C; format: cell-based; details: 3t3, 96 h; procedure, shortened: as §3
3T3 [29] = assay: Cytotoxicity against […] cells under normoxic condition at 29 uM measured over 4 days by WST-1 assay in presence of 100 ug/mL vitamin C; format: cell-based; details: 3t3, 96 h; procedure, shortened: as §3
3T3 [30] = assay: Cytotoxicity against […] cells assessed as growth inhibition under anoxic condition at 29 uM measured on day 1 by WST-1 assay in presence of 100 ug/mL vitamin C; format: cell-based; details: 3t3, 29 µM; procedure, shortened: as §3
[31] = Induction of oxygen release in H2O/D2O; format: physicochemical
3T3 [32] = assay: Growth promoting activity in […] cells assessed as change in cell growth under anoxic condition at 100 ug/ml measured over 4 days by WST-1 assay; format: functional, cell-based
Procedure, shortened: (§5)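 3T3 fibroblasts seeded at 4000 cells/cm² in DMEM/10% FBS/1% Pen/Strep. Additive from 1:50 H₂O/DMSO at 10–200 µg/mL, with or without vitamin C (100 or 500 µg/mL). Normoxic at 37°C, 5% CO₂, or anoxic with N₂-degassed medium and N₂ glove-bag handling in sealed bags, no medium change, up to 4 days. Daily WST-1 (1:10, 3 h, A450). Triplicates, normalized to untreated control = 100%.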

Rattus norvegicus [33] = species on record: Rattus norvegicus; assay: Growth promoting activity in rat primary smooth muscle cells under normoxic condition at 100 to 200 ug/mL measured over 4 days by WST-1 assay; format: functional; procedure, shortened: as §1
3T3 [34] = assay: Growth promoting activity in […] cells under anoxic condition at 500 ug/mL measured on day 1 by WST-1 assay; format: functional, cell-based; procedure, shortened: as §5
3T3 [35] = assay: Cytotoxicity against […] cells assessed as growth inhibition under normoxic condition at 500 ug/mL after 2 days by WST-1 assay; format: cell-based; details: 3t3, 48 h; procedure, shortened: as §5
[36] = Cytotoxicity against rat primary smooth muscle cells assessed as growth inhibition under normoxic condition at 100 to 200 ug/mL measured over 4 days by WST-1 assay; format: cell-based; details: 96 h; procedure, shortened: as §1

COCCOCCOCCOC(=O)CN1C(=O)C2C=CC1OO2 (configuration not stated)
Activity [1]: 18% | half-life [2]: 30 min

COCCOCCOCCOC(=O)Cn1cccc(C)c1=O
Activity (Rattus norvegicus [3]): inactive | Activity (Rattus norvegicus [4]): inactive | Activity [5]: Non-toxic

COCCOCCOCCOC(=O)CN1C(=O)C2(C)C=CC1OO2 (configuration not stated)
growth inhibition (GI) [6]: Dose-dependent effect | Activity (Rattus norvegicus [7]): Active | Activity (3T3 [8]): Non-toxic | growth inhibition (GI) (3T3 [9]): Dose-dependent effect | Activity (Rattus norvegicus [10]): Active | Drug degradation [11]: 20% | Activity (3T3 [12]): Non-toxic | Activity [1]: 78% | Activity [13]: Toxic | Activity (3T3 [14]): Non-toxic | Activity [15]: Toxic | fold change (FC) (3T3 [16]): 2 | Activity [17]: Toxic | Activity (Rattus norvegicus [18]): Active | Activity (3T3 [19]): Active | Activity (3T3 [20]): Toxic | fold change (FC) (3T3 [21]): 10 | Activity (3T3 [22]): Non-toxic | Activity [23]: Active | Activity [24]: Not Active | Activity (3T3 [25]): Active | Activity (3T3 [26]): Toxic | Activity (3T3 [27]): inactive | Activity (3T3 [28]): Toxic | Activity (3T3 [29]): Toxic | Activity (3T3 [30]): Non-toxic

COCCOCCOCCOC(=O)CN1C(=O)C2C=CC1(C)OO2 (configuration not stated)
Drug degradation [11]: > 50% | Activity [31]: 50% | half-life [2]: 240 min

COCCOCCOCCOC(=O)CN1C(=O)C2(C)C=C(C)C1(C)OO2 (configuration not stated)
Drug degradation [11]: > 50% | Activity [31]: 10% | half-life [2]: 900 min

O=C1O[C@H]([C@@H](O)CO)C(O)=C1O [ASCORBIC ACID]
Activity (3T3 [32]): inactive | Activity (Rattus norvegicus [33]): inactive | Activity (3T3 [34]): Active | Activity (3T3 [35]): Toxic | Activity [36]: Non-toxic

COCCOCCOCCOC(=O)CN1C(=O)C2(C)C=C(C)C1OO2 (configuration not stated)
Activity [1]: 47% | half-life [2]: 780 min

COCCOCCOCCOC(=O)CN1C(=O)C2(C)C=CC1(C)OO2 (configuration not stated)
Drug degradation [11]: > 50% | Activity [31]: 50% | half-life [2]: 240 min
